Experimental findings from article PMC5634022 (Journal of Insect Science, 2014) are described below.

The test concerns CarE (carboxylesterase, EC3.1.1.1), final purified. Nature of the test: esterase activity, Fast Blue B, Lineweaver-Burk. It is filed as biochemical, Dendrolimus superans. The note with it: read-out: K m (mol/liter); 35°C; kcat unit printed as s. The procedure, abridged:
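Carboxylesterase from sixth-instar larval tissue homogenate, purified at 4°C by ammonium sulfate precipitation, Sephadex G-25, DEAE-52 and hydroxyapatite chromatography. Enzyme incubated 10 min at 35°C with α- or β-naphthyl acetate at five concentrations (0.1875–3.0 × 10^-4 mol/liter). Stopped with SDS/Fast Blue B; read at 600 nm. Km and Vmax from Lineweaver–Burk plots. Kcat from SDS-PAGE molecular weight and Vmax.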

In the case of `CC(=O)Oc1ccc2ccccc2c1` [β-NA], the Km is 0.000162 mol/L.
